Experimental findings from ChEMBL document CHEMBL1127665, “Synthesis and antibacterial activity of new quinolones containing a 7-[3-(1-amino-1-methylethyl)-1-pyrrolidinyl] moiety. Gram-positive agents with excellent oral activity and low side-effect potential” (J Med Chem, 1994) are described below.

Converted amounts (≈) assume the structure as drawn.

Data set [1] relates to Enterobacter cloacae. Description: Minimum inhibitory concentration against Enterobacter cloacae MA 2646. Type of data set: functional.
The subject of data set [2] is Escherichia coli. The data set is described as follows: Minimum inhibitory concentration against Escherichia coli Vogel. The class given is functional. The essentials:
(§1)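 Tested by microtitration against a panel of 10 Gram-positive and Gram-negative organisms. MIC is reported in μg/mL.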

Data set [3] has as its system Klebsiella pneumoniae. Description: Minimum inhibitory concentration against Klebsiella pneumoniae MGH-2. Type of data set: functional. The essentials: as §1
Data set [4] deals with Mus musculus. Description: In vivo antibacterial activity against Escherichia coli after following oral administration. The class given is functional. The note with it: read-out: PD50. The gist of the method: (§2)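 Acute lethal systemic infection in female Charles River CD-1 mice. Compound given orally or subcutaneously. Potency expressed as median protective dose (PD50, mg/kg), the dose preventing death in 50% of animals.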

For data set [5], the system named is Mus musculus. The data set is described as follows: In vivo antibacterial activity against Escherichia coli after following subcutaneous administration. The class given is functional. The note with it: sc, read-out: PD50. The gist of the method:
as §2

Data set [6] has as its system Mus musculus. Description: In vivo antibacterial activity against Streptococcus pyogenes after following oral administration. Type of data set: functional. As to conditions: read-out: PD50. The essentials:
as §2

Data set [7] deals with Mus musculus. The data set is described as follows: In vivo antibacterial activity against Streptococcus pyogenes after following subcutaneous administration. Type of data set: functional. The note with it: sc, read-out: PD50. The gist of the method: as §2
In data set [8] the test system is Pseudomonas aeruginosa. Description: Minimum inhibitory concentration against U1-18 cell line from Pseudomonas aeruginosa. Type of data set: functional. The essentials: as §1
Data set [9] deals with Providencia rettgeri. The data set is described as follows: Minimum inhibitory concentration against M1771 strain of Providencia rettgeri. The class given is functional. The essentials:
as §1

For data set [10], the system named is Staphylococcus aureus. The data set is described as follows: Minimum inhibitory concentration against Staphylococcus aureus H 228. Type of data set: functional. The essentials: as §1
Data set [11] relates to Staphylococcus aureus. The data set is described as follows: Minimum inhibitory concentration against Staphylococcus aureus UC-76. Type of data set: functional. The gist of the method: as §1
In data set [12] the test system is Streptococcus pyogenes. Description: Minimum inhibitory concentration against Streptococcus pyogenes C203. The class given is functional. The gist of the method: as §1
The test system of data set [13] is Enterococcus faecalis. The data set is described as follows: Minimum inhibitory concentration against Streptococcus faecalis MGH-2. The class given is functional. The essentials: as §1
The test system of data set [14] is Streptococcus pneumoniae. Description: Minimum inhibitory concentration tested against Streptococcus pneumoniae SV-1. Type of data set: functional. The essentials: as §1
The test system of data set [15] is V79. Description: Clonogenic cytotoxicity against Hamster V-79 cells. The class given is cell-based. As to conditions: Cricetulus griseus.
Data set [16] in a line: The no effect dose (NED) for phototoxicity in mouse. The class given is organism-based. The note with it: in vivo, read-out: NED. The essentials:
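Female CD-1 mice were depilated and dosed orally, with five animals per dose plus controls. After each dose the mice were exposed to UVA for 3 h. This was repeated daily for 4 days. Any redness or erythema relative to control was scored positive. The value is the highest dose producing no effect, in mg/kg.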

One may read the IC50 as the midpoint of a concentration-inhibition curve. Low values mean higher potency, high ones lower potency.

For `NCC1CCN(c2c(F)cc3c(=O)c(C(=O)O)cn(C4CC4)c3c2Cl)C1` (stereo not drawn), the MIC was found to be 0.025 µg/mL (≈ 0.0658 µM) in data set [1]; 0.025 µg/mL (≈ 0.0658 µM) in data set [2]; 0.05 µg/mL (≈ 0.132 µM) in data set [3]; 0.4 µg/mL (≈ 1.05 µM) in data set [8]; 0.05 µg/mL (≈ 0.132 µM) in data set [9]; 0.003 µg/mL (≈ 0.0079 µM) in data set [10]. Also, the MIC came to 0.003 µg/mL (≈ 0.0079 µM) in data set [11], 0.003 µg/mL (≈ 0.0079 µM) in data set [12], 0.006 µg/mL (≈ 0.0158 µM) in data set [13] and 0.003 µg/mL (≈ 0.0079 µM) in data set [14]. In addition, the ED50 in data set [4] was 33 mg/kg; in data set [5], 1 mg/kg; in [6] it was 5 mg/kg; in data set [7], 0.2 mg/kg.
`CC(C)(N)[C@@H]1CCN(c2c(F)cc3c(=O)c(C(=O)O)cn(C4CC4)c3c2Cl)C1.Cl`: the MIC in [1] is 0.05 µg/mL; in data set [2], 0.05 µg/mL; in data set [3], 0.1 µg/mL; in [8] it was 0.8 µg/mL; in data set [9], 0.2 µg/mL; in [10] it was 0.006 µg/mL. For the same compound, the MIC was 0.003 µg/mL in data set [11], 0.003 µg/mL in data set [12], 0.013 µg/mL in [13] and 0.003 µg/mL in data set [14]. The ED50 in [4] was determined as 8 mg/kg; in data set [5], 1 mg/kg; in [6], 2 mg/kg; in data set [7], 0.1 mg/kg. Moreover, the 50% inhibitory concentration (IC50) in data set [15] was less than 8 µg/mL.
On to `COc1c(N2CC[C@@H](C(C)(C)N)C2)c(F)cc2c(=O)c(C(=O)O)cn(C3CC3)c12.Cl`, for which the MIC in data set [1] is 0.1 µg/mL; in data set [2], 0.1 µg/mL; in [3], 0.2 µg/mL; in data set [8], 1.6 µg/mL; in [9], 0.4 µg/mL; in data set [10], 0.013 µg/mL. Moreover, the MIC stood at 0.003 µg/mL in data set [11], 0.003 µg/mL in data set [12], 0.013 µg/mL in [13] and 0.003 µg/mL in data set [14]. Moreover, the ED50 in [4] came to 26 mg/kg; in data set [5], 3 mg/kg; in data set [6] it was 2 mg/kg; in data set [7], 0.6 mg/kg. This compound also yielded an IC50 in [15] of 18 µg/mL.
Take `O=C(O)c1cn(C2CC2)c2cc(N3CCNCC3)c(F)cc2c1=O` [CIPROFLOXACIN]: the MIC in data set [3] was found to be 0.05 µg/mL (≈ 0.151 µM); in data set [8], 0.4 µg/mL (≈ 1.21 µM); in data set [9], 0.1 µg/mL (≈ 0.302 µM); in data set [10], 3.1 µg/mL (≈ 9.36 µM); in data set [11] it was 0.2 µg/mL (≈ 0.604 µM); in data set [12], 0.8 µg/mL (≈ 2.41 µM). Moreover, the figures for the MIC in data set [13] and in data set [14] were 0.8 µg/mL (≈ 2.41 µM) and 1.6 µg/mL (≈ 4.83 µM), respectively. Also, the NOAEL in data set [16] is more than 100 mg/kg. For the same compound, the ED50 in data set [4] stood at 1 mg/kg; in data set [5], 0.3 mg/kg; in data set [6], 180 mg/kg; in data set [7], 19 mg/kg.
As for `NCC1CCN(c2cc3c(cc2F)c(=O)c(C(=O)O)cn3C2CC2)C1` (stereo not drawn), the MIC in [1] is 0.1 µg/mL (≈ 0.29 µM); in data set [2] it was 0.05 µg/mL (≈ 0.145 µM); in [3], 0.1 µg/mL (≈ 0.29 µM); in [8] it was 0.8 µg/mL (≈ 2.32 µM); in data set [9], 0.2 µg/mL (≈ 0.579 µM); in data set [10] it was 0.05 µg/mL (≈ 0.145 µM). The MIC in data set [11] was determined as 0.006 µg/mL (≈ 0.0174 µM); in data set [12], 0.013 µg/mL (≈ 0.0376 µM); in [13] it was 0.05 µg/mL (≈ 0.145 µM); in [14], 0.013 µg/mL (≈ 0.0376 µM). In addition, the ED50 is more than 100 mg/kg in data set [4], 2 mg/kg in [5], more than 100 mg/kg in data set [6] and 4 mg/kg in data set [7].
As to `NCC1CCN(c2nc3c(cc2F)c(=O)c(C(=O)O)cn3-c2ccc(F)cc2F)C1` (stereo not drawn), the MIC in data set [1] worked out at 0.05 µg/mL (≈ 0.12 µM); in data set [2], 0.05 µg/mL (≈ 0.12 µM); in data set [3], 0.1 µg/mL (≈ 0.239 µM); in data set [8], 0.4 µg/mL (≈ 0.956 µM); in [9], 0.2 µg/mL (≈ 0.478 µM); in data set [10], 0.05 µg/mL (≈ 0.12 µM). Besides, the MIC in [11] worked out at 0.013 µg/mL (≈ 0.0311 µM); in data set [12] it was 0.025 µg/mL (≈ 0.0598 µM); in data set [13], 0.025 µg/mL (≈ 0.0598 µM); in data set [14], 0.025 µg/mL (≈ 0.0598 µM).
In the case of `COc1c(N2CC[C@H](C(C)(C)N)C2)c(F)cc2c(=O)c(C(=O)O)cn(C3CC3)c12.Cl`, the MIC in data set [1] was 0.2 µg/mL; in data set [2] it was 0.2 µg/mL; in [3] it was 0.4 µg/mL; in data set [8], 3.1 µg/mL; in [9], 0.8 µg/mL; in data set [10], 0.05 µg/mL. For the same compound, the MIC came to 0.013 µg/mL in [11], 0.025 µg/mL in data set [12], 0.05 µg/mL in data set [13] and 0.025 µg/mL in [14]. In addition, the ED50 came to 29 mg/kg in [6] and 3 mg/kg in [7]. In data set [15], this compound registered an IC50 of more than 500 µg/mL.
With `CC(C)(N)[C@H]1CCN(c2c(F)cc3c(=O)c(C(=O)O)cn(C4CC4)c3c2Cl)C1.Cl`, the MIC in data set [1] was found to be 0.1 µg/mL; in data set [2], 0.1 µg/mL; in data set [3], 0.2 µg/mL; in data set [8], 1.6 µg/mL; in data set [9], 0.4 µg/mL; in data set [10], 0.025 µg/mL. The MIC in [11] came to 0.013 µg/mL; in data set [12], 0.025 µg/mL; in [13], 0.05 µg/mL; in [14] it was 0.013 µg/mL. Moreover, the ED50 in data set [4] was 27 mg/kg; in data set [5], 4 mg/kg; in data set [6], 13 mg/kg; in data set [7], 4 mg/kg.
